Assay results reported in ChEMBL document CHEMBL1240383, “Acquisition of flucytosine, azole, and caspofungin resistance in Candida glabrata bloodstream isolates serially obtained from a hematopoietic stem cell transplant recipient” (2010).
Converted amounts (≈) assume the structure as drawn.

Legend:
Nakaseomyces glabratus [1] = assay: Antimicrobial activity against flucytosine, azole, and caspofungin resistant Candida glabrata bloodstream isolate 1 serially obtained from hematopoietic stem cell transplant recipient by Etest; type: functional
Method in brief: (§1)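 MICs by Etest following the strip maker's instructions, with C. parapsilosis ATCC 22019 as control strain. FLC, VRC and 5FC were interpreted by published CLSI criteria. For caspofungin a susceptibility breakpoint of ≤2 mg/liter was used. Isolates were serial C. glabrata blood-culture isolates from one patient, judged the same genotype by PCR of 8 microsatellite regions with fluorescent primers.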

Nakaseomyces glabratus [2] = assay: Antimicrobial activity against flucytosine, azole, and caspofungin resistant Candida glabrata bloodstream isolate 4 harboring FKS2 T1988C mutation and overexpressing CDR1 and CDR2 genes serially obtained from hematopoietic stem cell transplant recipient by Etest; type: functional; method in brief: as §1
Nakaseomyces glabratus [3] = assay: Antimicrobial activity against flucytosine, azole, and caspofungin resistant Candida glabrata bloodstream isolate 5 harboring FKS2 T1988C mutation and overexpressing CDR1 and CDR2 genes serially obtained from hematopoietic stem cell transplant recipient by Etest; type: functional; method in brief: as §1
Nakaseomyces glabratus [4] = assay: Antimicrobial activity against flucytosine, azole, and caspofungin resistant Candida glabrata bloodstream isolate 2 harboring Fur1 G190D mutation serially obtained from hematopoietic stem cell transplant recipient by Etest
Nakaseomyces glabratus [5] = assay: Antimicrobial activity against flucytosine, azole, and caspofungin resistant Candida glabrata bloodstream isolate 3 harboring Fur1 G190D mutation serially obtained from hematopoietic stem cell transplant recipient by Etest

| Compound | MIC (Nakaseomyces glabratus [1]) [µg/mL] | MIC (Nakaseomyces glabratus [2]) [µg/mL] | MIC (Nakaseomyces glabratus [3]) [µg/mL] | MIC (Nakaseomyces glabratus [4]) [µg/mL] | MIC (Nakaseomyces glabratus [5]) [µg/mL] |
| --- | --- | --- | --- | --- | --- |
| CC[C@H](C)C[C@H](C)CCCCCCCCC(=O)N[C@H]1C[C@@H](O)[C@@H](NCCN)NC(=O)[C@@H]2[C@@H](O)CCN2C(=O)[C@H]([C@H](O)CCN)NC(=O)[C@H]([C@H](O)[C@@H](O)c2ccc(O)cc2)NC(=O)[C@@H]2C[C@@H](O)CN2C(=O)[C@H]([C@@H](C)O)NC1=O [CASPOFUNGIN] | 0.19 (≈ 0.174 µM) | > 32 | > 32 | 0.125 (≈ 0.114 µM) | 0.125 (≈ 0.114 µM) |
| C[C@@H](c1ncncc1F)[C@](O)(Cn1cncn1)c1ccc(F)cc1F [VORICONAZOLE] | 0.25 (≈ 0.716 µM) | 12 (≈ 34.4 µM) | 16 (≈ 45.8 µM) | 0.125 (≈ 0.358 µM) | 0.047 (≈ 0.135 µM) |
| Nc1nc(=O)[nH]cc1F [FLUCYTOSINE] | 0.004 (≈ 0.031 µM) | 0.004 (≈ 0.031 µM) | 0.004 (≈ 0.031 µM) | > 32 | > 32 |
| C[C@@H]1[C@H](O)[C@@H](C)/C=C/C=C/C=C/C=C/C=C/C=C/C=C/[C@H](O[C@@H]2O[C@H](C)[C@@H](O)[C@H](N)[C@@H]2O)C[C@@H]2O[C@](O)(C[C@@H](O)C[C@@H](O)[C@H](O)CC[C@@H](O)C[C@@H](O)CC(=O)O[C@H]1C)C[C@H](O)[C@H]2C(=O)O [AMPHOTERICIN B] | – | 0.75 (≈ 0.812 µM) | 0.75 (≈ 0.812 µM) | 2 (≈ 2.16 µM) | 0.75 (≈ 0.812 µM) |
| OC(Cn1cncn1)(Cn1cncn1)c1ccc(F)cc1F [FLUCONAZOLE] | – | > 256 | > 256 | 2 (≈ 6.53 µM) | 1 (≈ 3.27 µM) |
